{"source": "ChEMBL document CHEMBL5715950", "about": "“Characterization of molecular and cellular functions of the cyclin-dependent kinase CDK9 using a novel specific inhibitor” (Br J Pharmacol, 2014)", "key": {"[1]": {"assay": "Selectivity ratio of IC50 for inhibition of CDK9/Cyclin T1 (unknown origin) to IC50 for inhibition of CDK2/Cyclin A (unknown origin)"}, "[2]": {"molecular_target": "Cyclin-dependent kinase 9 (Homo sapiens) (UniProt P50750)", "sequence (P50750 whole entry)": "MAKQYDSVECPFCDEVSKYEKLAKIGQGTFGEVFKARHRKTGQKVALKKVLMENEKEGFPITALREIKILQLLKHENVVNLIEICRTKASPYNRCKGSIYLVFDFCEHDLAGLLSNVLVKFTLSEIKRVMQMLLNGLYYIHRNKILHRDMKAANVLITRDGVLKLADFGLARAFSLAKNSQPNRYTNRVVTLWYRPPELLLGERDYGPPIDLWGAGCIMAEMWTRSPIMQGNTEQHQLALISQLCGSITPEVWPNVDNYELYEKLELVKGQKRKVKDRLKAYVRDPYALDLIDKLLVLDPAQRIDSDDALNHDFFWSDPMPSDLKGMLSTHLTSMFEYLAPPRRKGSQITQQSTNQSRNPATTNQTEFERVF", "assay": "Inhibition of CDK9 in human HeLa cells assessed as downregulation of Serine 7 phosphorylation at 10 uM incubated for 60 mins by Western blotting analysis", "type": "cell-based"}, "[3]": {"molecular_target": "Cyclin-dependent kinase 9 (Homo sapiens) (UniProt P50750)", "assay": "Inhibition of CDK9 in human A549 cells assessed as downregulation of RPL3 mRNA expression at 2 to 6 uM incubated for 90 mins by RT-qPCR analysis relative to control", "type": "cell-based", "details": "dose 2-6 µM"}, "[4]": {"molecular_target": "Cyclin-dependent kinase 9 (Homo sapiens) (UniProt P50750)", "assay": "Inhibition of CDK9 in human THP-1 cells assessed as downregulation of RPL31 mRNA expression by RT-qPCR analysis", "type": "cell-based"}, "HEK-293T": {"system": "HEK-293T", "assay": "Inhibition of transcription in human HEK293T cells nuclear extract fused with Gal4-VP16 at 10 uM in presence of ATP and MgCl2 by phosphorimaging analysis", "type": "functional, subcellular", "details": "Nucleus", "in_short": "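In vitro transcription from the adenovirus core promoter (Gal-ML, 380 bp G-free cassette), soluble or bead-immobilised template, using HEK293T nuclear extract supplemented with recombinant Gal4-VP16. ATP 60 μM (low), 100 μM, or 500 μM (high); magnesium varied in one series. Transcripts quantified by phosphorimaging.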"}, "[5]": {"molecular_target": "Cyclin-dependent kinase 9 (Homo sapiens) (UniProt P50750)", "assay": "Inhibition of CDK9 in human MCF7 cells assessed as upregulation of p53 protein at 10 uM incubated for 4 hrs by Western blotting analysis", "type": "cell-based"}, "[6]": {"molecular_target": "Cyclin-dependent kinase 9 (Homo sapiens) (UniProt P50750)", "assay": "Inhibition of CDK9 in human A549 cells assessed as downregulation of MYC mRNA expression at 2 to 6 uM incubated for 90 mins by RT-qPCR analysis relative to control", "type": "cell-based", "details": "dose 2-6 µM"}, "p53HCT116": {"system": "p53HCT116", "assay": "Induction of apoptosis in human p53HCT116 cells at 10 uM incubated for 24 hrs by Annexin V-FITC/PI staining based flow cytometric analysis", "type": "functional, cell-based", "in_short": "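Cells grown at 37°C, 5% CO2 (A549, HeLa, MCF7 in DMEM high glucose; HCT116 in McCoy's 5A; THP1 and primary AML M4 apheresis blasts in RPMI1640), exposed to inhibitor or DMSO for 24 h. Apoptotic fraction by flow cytometry after annexin V-fluorescein/propidium iodide double staining. Means ± SD of three biological replicates; AML blasts from one patient, three technical replicates. Student's t-test versus DMSO/untreated.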"}, "[7]": {"assay": "Selectivity ratio of IC50 for inhibition of CDK9/Cyclin T1 (unknown origin) to IC50 for inhibition of CDK4/Cyclin D1 (unknown origin)"}, "[8]": {"molecular_target": "Cyclin-dependent kinase 9 (Homo sapiens) (UniProt P50750)", "assay": "Inhibition of CDK9 in human MCF7 cells assessed as upregulation of p53 phosphorylation at Ser392 at 10 uM incubated for 4 hrs by Western blotting analysis", "type": "cell-based"}, "[9]": {"molecular_target": "Cyclin-dependent kinase 9 (Homo sapiens) (UniProt P50750)", "assay": "Inhibition of CDK9 in human A549 cells assessed as downregulation of PLK2 mRNA expression at 2 to 6 uM incubated for 90 mins by RT-qPCR analysis relative to control", "type": "cell-based", "details": "dose 2-6 µM"}, "[10]": {"molecular_target": "Cyclin-dependent kinase 9 (Homo sapiens) (UniProt P50750)", "assay": "Inhibition of CDK9 in human A549 cells assessed as downregulation of RPL3 mRNA expression at 1 to 10 uM incubated for 90 mins by RT-qPCR analysis relative to control", "type": "cell-based", "details": "dose 1-10 µM"}, "CDK7/Cyclin H/MNAT1": {"molecular_target": "CDK7/Cyclin H/MNAT1 (Homo sapiens, UniProt P50613)", "sequence (P51946 whole entry)": "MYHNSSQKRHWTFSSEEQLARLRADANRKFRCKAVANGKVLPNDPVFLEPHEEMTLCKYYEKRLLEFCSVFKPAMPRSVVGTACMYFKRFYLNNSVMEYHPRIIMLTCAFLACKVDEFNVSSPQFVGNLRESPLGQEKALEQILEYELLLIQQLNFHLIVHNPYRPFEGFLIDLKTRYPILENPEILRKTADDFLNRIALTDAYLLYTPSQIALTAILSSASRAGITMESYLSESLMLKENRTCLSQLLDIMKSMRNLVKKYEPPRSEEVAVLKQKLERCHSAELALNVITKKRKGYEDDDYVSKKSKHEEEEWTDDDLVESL", "sequence (P50613 whole entry)": "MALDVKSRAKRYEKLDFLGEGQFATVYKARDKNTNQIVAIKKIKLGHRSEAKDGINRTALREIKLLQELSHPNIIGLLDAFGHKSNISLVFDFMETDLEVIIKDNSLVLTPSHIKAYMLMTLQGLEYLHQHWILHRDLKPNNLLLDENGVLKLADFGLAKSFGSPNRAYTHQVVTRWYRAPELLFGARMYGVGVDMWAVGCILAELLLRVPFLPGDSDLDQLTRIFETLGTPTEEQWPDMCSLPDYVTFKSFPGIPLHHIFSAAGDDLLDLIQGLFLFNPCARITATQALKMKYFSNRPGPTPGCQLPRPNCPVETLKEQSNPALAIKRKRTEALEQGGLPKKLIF", "sequence (P51948 whole entry, further chain)": "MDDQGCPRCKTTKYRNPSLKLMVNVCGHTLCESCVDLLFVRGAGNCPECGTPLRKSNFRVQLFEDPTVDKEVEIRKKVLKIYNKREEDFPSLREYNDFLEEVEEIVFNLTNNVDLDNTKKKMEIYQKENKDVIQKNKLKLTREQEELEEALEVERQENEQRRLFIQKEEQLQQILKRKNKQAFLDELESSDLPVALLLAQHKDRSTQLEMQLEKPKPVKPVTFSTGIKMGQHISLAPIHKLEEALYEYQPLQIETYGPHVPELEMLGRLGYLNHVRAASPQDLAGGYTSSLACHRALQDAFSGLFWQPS", "assay": "Inhibition of CDK7/Cyclin H/MAT1 (unknown origin) using ULight MBP peptide as substrate in presence of ATP incubated for 1 hr by FRET based LANCE Ultra KinaSelect screen assay", "type": "protein-complex assay"}, "[11]": {"molecular_target": "Tyrosine-protein kinase ABL2 (Homo sapiens, UniProt P42684)", "sequence (P42684 whole entry)": "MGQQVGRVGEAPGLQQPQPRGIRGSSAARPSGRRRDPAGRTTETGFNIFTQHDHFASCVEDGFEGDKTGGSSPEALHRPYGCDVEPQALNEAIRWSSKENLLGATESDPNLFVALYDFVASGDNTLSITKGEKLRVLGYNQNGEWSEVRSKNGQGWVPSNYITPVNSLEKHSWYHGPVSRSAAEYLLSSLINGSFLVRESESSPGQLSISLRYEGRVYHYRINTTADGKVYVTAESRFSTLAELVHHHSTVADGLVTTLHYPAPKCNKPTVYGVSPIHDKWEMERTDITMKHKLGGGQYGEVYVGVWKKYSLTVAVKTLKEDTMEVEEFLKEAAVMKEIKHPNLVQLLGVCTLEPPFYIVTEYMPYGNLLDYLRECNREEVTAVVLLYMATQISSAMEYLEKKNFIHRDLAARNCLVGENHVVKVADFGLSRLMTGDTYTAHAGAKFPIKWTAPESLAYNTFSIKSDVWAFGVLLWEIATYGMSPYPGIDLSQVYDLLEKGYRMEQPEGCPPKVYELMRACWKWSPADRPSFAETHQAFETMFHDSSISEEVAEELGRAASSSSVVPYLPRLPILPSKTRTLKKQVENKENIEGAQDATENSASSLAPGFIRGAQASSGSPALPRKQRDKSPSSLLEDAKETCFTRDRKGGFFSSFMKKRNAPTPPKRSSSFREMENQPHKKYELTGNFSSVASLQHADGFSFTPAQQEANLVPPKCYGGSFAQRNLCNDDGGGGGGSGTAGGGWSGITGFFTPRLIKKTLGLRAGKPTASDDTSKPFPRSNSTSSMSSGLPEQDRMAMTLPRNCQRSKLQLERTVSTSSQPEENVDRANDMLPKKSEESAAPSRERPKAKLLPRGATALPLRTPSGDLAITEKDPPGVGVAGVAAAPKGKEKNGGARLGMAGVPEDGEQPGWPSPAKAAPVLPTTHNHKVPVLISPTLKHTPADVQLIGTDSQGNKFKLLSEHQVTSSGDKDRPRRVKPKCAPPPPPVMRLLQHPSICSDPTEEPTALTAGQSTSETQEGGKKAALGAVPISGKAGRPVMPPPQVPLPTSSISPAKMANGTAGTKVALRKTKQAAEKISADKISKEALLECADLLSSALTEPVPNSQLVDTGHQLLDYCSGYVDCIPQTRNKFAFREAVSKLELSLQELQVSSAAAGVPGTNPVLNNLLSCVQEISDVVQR", "assay": "Inhibition of ABL2 (unknown origin) incubated for 120 mins in presence of 33P-ATP by radiometric kinase assay", "in_short": "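Radiometric panel assay, 10-dose mode: serial dilutions from […], in duplicate, at 1 μM ATP. Incubated 120 min at room temperature, then spotted on P81 paper, acid-washed and counted. Values are means.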"}, "[12]": {"molecular_target": "Cyclin-dependent kinase 9 (Homo sapiens) (UniProt P50750)", "assay": "Inhibition of CDK9 in human HeLa cells assessed as upregulation of RNAPII expression at 10 uM incubated for 1 hr by chromatin immunoprecipitation assay", "type": "cell-based"}, "[13]": {"assay": "Selectivity ratio of IC50 for inhibition of CDK9/Cyclin T1 (unknown origin) to IC50 for inhibition of CDK1/Cyclin B1 (unknown origin)"}, "[14]": {"assay": "Selectivity ratio of IC50 for inhibition of CDK9/Cyclin T1 (unknown origin) to IC50 for inhibition of CDK6/Cyclin D3 (unknown origin)"}, "[15]": {"assay": "Displacement of kinase tracer 236 from CDK2/Cyclin A (unknown origin) assessed as dissociation constant incubated for 1 hr by LanthScreen Eu kinase binding assay", "set-up": "species or system Homo sapiens"}}, "note": "Calls of active or inactive are those of the source. No cut-off for these calls is given here.", "data": [{"smiles": "COc1ccccc1-c1cc(Nc2cccc(NS(C)(=O)=O)c2)ncn1", "values": [{"measurement": "Ratio IC50", "setting": "[1]", "result": 55}, {"measurement": "inhibition", "setting": "[2]", "result": "inactive"}, {"measurement": "inhibition", "setting": "[3]", "result": 50, "unit": "%"}, {"measurement": "inhibition", "setting": "[4]", "result": "Active"}, {"measurement": "inhibition", "setting": "HEK-293T", "result": "inactive"}, {"measurement": "inhibition", "setting": "[5]", "result": "Active"}, {"measurement": "inhibition", "setting": "[6]", "result": 50, "unit": "%"}, {"measurement": "Activity", "setting": "p53HCT116", "result": "Active"}, {"measurement": "Ratio IC50", "setting": "[7]", "result": 210}, {"measurement": "inhibition", "setting": "[8]", "result": "Active"}, {"measurement": "inhibition", "setting": "[9]", "result": 50, "unit": "%"}, {"measurement": "inhibition", "setting": "[10]", "result": 50, "unit": "%"}, {"measurement": "IC50", "setting": "CDK7/Cyclin H/MNAT1", "result": "> 10", "unit": "µM"}, {"measurement": "IC50", "setting": "[11]", "result": 3.64, "unit": "µM"}, {"measurement": "inhibition", "setting": "[12]", "result": "Active"}, {"measurement": "Ratio IC50", "setting": "[13]", "result": 125}, {"measurement": "Ratio IC50", "setting": "[14]", "result": "> 227"}, {"measurement": "Kd", "setting": "[15]", "result": 1.01, "unit": "µM"}]}]}
